Bioassay records from PubChem BioAssay.
Hits are enriched below; roughly 1.9% of the tested compounds scored in any of these assays.
SUMO1 PPI mod: modulators of human SUMO1-mediated protein-protein interactions. P63165. SUMO1 binding to a labelled peptide, TR-FRET, 1 h. inhibition, % at 20 µM. 360,000 tested, 0.33% active. AID 602429; in the data active means inhibition above about 37%
CSN inh: blocks human CSN-mediated cullin deneddylation | 360,000 tested, 0.38% active | Purified CSN, SCF-Nedd8-OG deneddylation, fluorescence polarization | inhibition, % at 12.5 µM | AID 651999;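 active means pattern-corrected inhibition above about 35%, with an unprinted fluorescence ratio check between 0.5 and 1.5, limit read from the data, passing the limit was not always enough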
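Material: purified human Csn5 enzyme expressed in HEK293T cells / Medium: Tris buffer pH 7.5, NaCl, DTT, Tween-20, trehalose, ovalbumin / Compound dosing: 12.5 µM single point / Schedule: 90 min incubation of compound, enzyme and substrate at room temperature / Signal: fluorescence polarization of the substrate / Control set: no-enzyme wells high, enzyme-with-substrate wells low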
Scp-1 inhibitor: inhibitors of human Scp-1 phosphatase; AID 493091; 340,000 tested, 0.88% active; Q9GZU7; inhibition, % at 20 µM; Recombinant Scp1, phosphopeptide, malachite green phosphate absorbance;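 active means inhibition above about 50% at 20 µM, limit read from the data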
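Times: enzyme reaction 45 min at room temperature, colour 5 min, stabilisation 30 min. Material: SCP-1 catalytic fragment, aa 76-261. Medium: Acidic Tris acetate buffer with magnesium and detergent. Signal: colorimetric free-phosphate detection, absorbance 630 nm. Read-out basis: % inhibition of SCP-1 phosphate liberation. Reagent: Phosphorylated 17-residue peptide substrate.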
LMPTP block: LMPTP (human) inhibition; recombinant LMPTP-A, OMFP fluorogenic substrate, fluorescence intensity; inhibition, % at 20 µM; 360,000 tested, 0.22% active; AID 651560;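 active means compounds that cut the enzyme signal by at least half of the control window in the single-dose screen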
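material = LMPTP-A | quantity = 0.625 nM enzyme | reagent = OMFP substrate, 400 µM final | buffer or medium = Bis-Tris pH 6.0, DTT, detergent | detection = endpoint fluorescence intensity from OMFP dephosphorylation | dosing = single 20 µM dose | read-out basis = % inhibition relative to no-enzyme and uninhibited control wells | control set = no-enzyme and uninhibited controls | timing = 50 min at room temperature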
STEP block: blocks human striatal-enriched tyrosine phosphatase; recombinant STEP, OMFP fluorogenic substrate, fluorescence; inhibition, % at 20 µM; 360,000 tested, 0.25% active; AID 588621;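 active means inhibition at 20 µM, scaled per plate between control wells, above about 37%, limit read from the data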
Target sequence (P54829 whole entry, looked up): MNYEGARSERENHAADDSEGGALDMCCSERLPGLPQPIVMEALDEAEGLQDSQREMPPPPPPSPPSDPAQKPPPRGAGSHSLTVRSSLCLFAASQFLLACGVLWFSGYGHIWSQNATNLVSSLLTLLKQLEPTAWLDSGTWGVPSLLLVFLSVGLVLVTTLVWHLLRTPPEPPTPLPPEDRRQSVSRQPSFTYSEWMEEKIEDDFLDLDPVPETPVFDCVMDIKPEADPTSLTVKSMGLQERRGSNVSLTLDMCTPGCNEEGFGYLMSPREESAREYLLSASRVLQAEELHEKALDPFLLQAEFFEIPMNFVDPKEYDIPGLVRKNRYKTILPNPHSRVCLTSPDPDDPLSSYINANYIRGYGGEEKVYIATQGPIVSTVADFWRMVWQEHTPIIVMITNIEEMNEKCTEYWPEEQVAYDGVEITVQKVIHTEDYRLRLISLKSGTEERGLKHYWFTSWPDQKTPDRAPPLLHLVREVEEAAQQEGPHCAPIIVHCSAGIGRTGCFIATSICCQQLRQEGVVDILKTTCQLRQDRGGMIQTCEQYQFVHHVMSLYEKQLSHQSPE
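medium = Bis-Tris buffer pH 6.0, 2.5 mM DTT, 0.005% Tween 20 | test system = STEP (striatal-enriched tyrosine phosphatase) enzyme, cell-free | measure = normalized % inhibition | compound dosing = 20 µM, 1% DMSO | also added = 25 µM OMFP | schedule = reaction 20 min, ambient temperature | measured by = fluorescence read at 480 nm ex / 540 nm em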
DNMT1 block: inhibitors of human DNMT1 | 360,000 tested, 0.83% active | P26358 | inhibition (reported as % activation of signal), % at 10 µM | DNMT1 molecular beacon, Hinp1I cleavage, fluorescence | AID 588458; in the data active means inhibition above about 50%
Scp-1 conf: Scp-1 (human) inhibition, single-dose confirmed; shares compounds with Scp-1 inhibitor; recombinant SCP-1 catalytic domain, phosphate release, malachite green absorbance; inhibition, % at 20 µM; 2,500 tested, 61% active; AID 540281
Scp-1 MG ctr: colorimetric interference in Scp-1 counter-screen | 2,500 tested, under 10 active | shares compounds with Scp-1 inhibitor | apparent inhibition (interference), % at 20 µM | AID 540313 | Colorimetric interference counterscreen, malachite green absorbance 630 nm;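 further: compounds added after enzyme reaction finished so only phosphate colour detection is probed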
Scp1 DSF: Scp-1 (human) binding by thermal shift | shares compounds with Scp-1 inhibitor | thermal shift relative to vanadate control, % at 40 µM | AID 540329 | Recombinant SCP1, Sypro Orange thermal shift Tm | 1,500 tested, 25% active;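 active means substances whose mean melting-temperature shift, as a percentage of the reference inhibitor's shift, reaches about 5.3%, limit read from the data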
STEP inh conf: STEP (human) phosphatase inhibition, single concentration confirmation | 520 tested, 32% active | shares compounds with STEP block | inhibition, % at 20 µM | recombinant STEP, OMFP fluorogenic substrate, fluorescence | AID 623866; call rule not given here
Each line names hits and unclear results; the compound was inactive in the other large screens (follow-up assays come after a bar, where shown).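 How the source made its calls, unless noted: active means inhibition of at least 30% at 20 µM; inactive means the rest.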

Brc1cccc(-c2nc(-c3ccncc3)no2)c1	none
CCCCC(=O)OCC(=O)c1ccc(OCC)cc1	none
NC(=O)COc1ccc(/C=N\NC(=O)c2ccc(-c3ccccc3)cc2)cc1	Scp-1 inhibitor 86, STEP block 85 | Scp-1 conf 56 | Scp-1 MG ctr inactive | Scp1 DSF inactive | STEP inh conf inactive
COc1ccccc1CCNS(=O)(=O)c1cc2c3c(c1)CCN3C(=O)CC2	none
CSc1nc2nc3c(c(=O)n2[nH]1)CCCC3	none
CCn1c(SCC(=O)Nc2cc(C)on2)nc2sc3c(c2c1=O)CCCC3	none
CCOC(=O)CN1C(=O)S/C(=C/c2ccc(OCc3ccc(C(=O)O)cc3)cc2)C1=O	Scp-1 inhibitor 93, STEP block 78 | Scp-1 conf 67 | Scp-1 MG ctr inactive | Scp1 DSF inactive | STEP inh conf 50
COc1ccc(CNC(=O)CN2C(=O)NC3(CCCCCC3)C2=O)cc1OC	none
O=C(/C=C/c1cccc([N+](=O)[O-])c1)Nc1ccc(NC(=O)c2cccs2)cc1	Scp-1 inhibitor 75, LMPTP block 56, STEP block 45 | Scp-1 conf 74 | Scp-1 MG ctr inactive | Scp1 DSF 15 | STEP inh conf inactive
CCOc1ccc(NS(=O)(=O)c2ccc3ncsc3c2)cc1	none
CSc1ccc(/C=C2\C(=N)N3N=C(CC(=O)N4CCOCC4)SC3=NC2=O)cc1	none
COc1ccc(Br)c(C(=O)OCC(=O)NC2CCCCCC2)c1	none
O=C(COc1ccc(S(=O)(=O)N2CCOCC2)cc1)N1CCN(c2ccccc2)CC1	none
Clc1ccc2c(SCC3CO3)c3ccccc3nc2c1 (stereo not drawn)	Scp-1 inhibitor 101, STEP block 62 | Scp-1 conf inactive | Scp-1 MG ctr inactive | STEP inh conf inactive
O=C(c1cccc(-n2cccc2)c1)N1CCN(S(=O)(=O)c2c(F)cccc2F)CC1	none
CCc1cc(CNC(=O)c2ccc(OC3CCN(CCc4ccccc4)CC3)cc2)on1	Scp-1 inhibitor 74, STEP block 92 | Scp-1 conf 65 | Scp-1 MG ctr inactive | Scp1 DSF inactive | STEP inh conf inactive
O=c1[nH]c(/C=C\c2cccc(O)c2)nc(O)c1[N+](=O)[O-]	none
COc1ccc(-c2cnnc(N/N=C/c3ccc(-c4ccc([N+](=O)[O-])cc4)o3)n2)cc1	Scp-1 inhibitor 108, LMPTP block 57, STEP block 50 | Scp-1 conf 49 | Scp-1 MG ctr inactive | Scp1 DSF inactive | STEP inh conf inactive
Clc1ccc(Br)cc1-c1nc(-c2ccncc2)no1	Scp-1 inhibitor 102, LMPTP block 72, STEP block 65 | Scp-1 conf 35 | Scp-1 MG ctr inactive | Scp1 DSF inactive | STEP inh conf inactive
COc1ccc(NC(=O)NNC(=O)c2ccc(-c3ccccc3)cc2)cc1	Scp-1 inhibitor 88, STEP block 40 | Scp-1 conf 46 | Scp-1 MG ctr inactive | Scp1 DSF inactive | STEP inh conf inactive
CNC(=O)COC(=O)/C=C/c1ccco1	none
O=C(CCN1C(=O)/C(=C/c2ccccc2)SC1=S)Nc1cccnc1	none
